Active and inactive are the calls of the source. The calls are words filed in the database; no cut-off is given here.
Experiments:
[1] = Cytotoxicity against human HPLF cells after 48 hrs; assay type: cell-based
Outline: (§1)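 Cells were exposed to a dose range for 48 h, following a literature method. CC50 was read from the dose–response curve.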

COLO 205 = assay: Cytotoxicity against human COLO205 cells; assay type: functional, cell-based
Outline: (§2)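 Human colon cancer and leukaemia line panel. Compounds tested from 10^-4 to 10^-8 M, and IC50 values determined.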

HCT-116 = assay: Cytotoxicity against human HCT116 cells; assay type: functional, cell-based; outline: as §2
HCT-15 = assay: Cytotoxicity against human HCT15 cells; assay type: functional, cell-based; outline: as §2
HT-29 = assay: Cytotoxicity against human HT-29 cells; assay type: functional, cell-based; outline: as §2
KM12 = assay: Cytotoxicity against human KM12 cells; assay type: functional, cell-based; outline: as §2
SW-620 = assay: Cytotoxicity against human SW620 cells; assay type: functional, cell-based; outline: as §2
HL-60(TB) = assay: Cytotoxicity against human HL-60(TB) cells; assay type: functional, cell-based; outline: as §2
K562 = assay: Cytotoxicity against human K562 cells; assay type: functional, cell-based; outline: as §2
RPMI-8226 = assay: Cytotoxicity against human RPMI8226 cells; assay type: functional, cell-based; outline: as §2
[2] = biological target: T1, ATP-dependent translocase ABCB1 (Homo sapiens, UniProt P08183); assay: Inhibition of human MDR1-mediated multidrug resistant in mouse L5178Y cells at 4 uM treated 10 mins before rhodamine 123 challenge measured after 20 mins relative to control; assay type: cell-based
T1 sequence (P08183 whole entry): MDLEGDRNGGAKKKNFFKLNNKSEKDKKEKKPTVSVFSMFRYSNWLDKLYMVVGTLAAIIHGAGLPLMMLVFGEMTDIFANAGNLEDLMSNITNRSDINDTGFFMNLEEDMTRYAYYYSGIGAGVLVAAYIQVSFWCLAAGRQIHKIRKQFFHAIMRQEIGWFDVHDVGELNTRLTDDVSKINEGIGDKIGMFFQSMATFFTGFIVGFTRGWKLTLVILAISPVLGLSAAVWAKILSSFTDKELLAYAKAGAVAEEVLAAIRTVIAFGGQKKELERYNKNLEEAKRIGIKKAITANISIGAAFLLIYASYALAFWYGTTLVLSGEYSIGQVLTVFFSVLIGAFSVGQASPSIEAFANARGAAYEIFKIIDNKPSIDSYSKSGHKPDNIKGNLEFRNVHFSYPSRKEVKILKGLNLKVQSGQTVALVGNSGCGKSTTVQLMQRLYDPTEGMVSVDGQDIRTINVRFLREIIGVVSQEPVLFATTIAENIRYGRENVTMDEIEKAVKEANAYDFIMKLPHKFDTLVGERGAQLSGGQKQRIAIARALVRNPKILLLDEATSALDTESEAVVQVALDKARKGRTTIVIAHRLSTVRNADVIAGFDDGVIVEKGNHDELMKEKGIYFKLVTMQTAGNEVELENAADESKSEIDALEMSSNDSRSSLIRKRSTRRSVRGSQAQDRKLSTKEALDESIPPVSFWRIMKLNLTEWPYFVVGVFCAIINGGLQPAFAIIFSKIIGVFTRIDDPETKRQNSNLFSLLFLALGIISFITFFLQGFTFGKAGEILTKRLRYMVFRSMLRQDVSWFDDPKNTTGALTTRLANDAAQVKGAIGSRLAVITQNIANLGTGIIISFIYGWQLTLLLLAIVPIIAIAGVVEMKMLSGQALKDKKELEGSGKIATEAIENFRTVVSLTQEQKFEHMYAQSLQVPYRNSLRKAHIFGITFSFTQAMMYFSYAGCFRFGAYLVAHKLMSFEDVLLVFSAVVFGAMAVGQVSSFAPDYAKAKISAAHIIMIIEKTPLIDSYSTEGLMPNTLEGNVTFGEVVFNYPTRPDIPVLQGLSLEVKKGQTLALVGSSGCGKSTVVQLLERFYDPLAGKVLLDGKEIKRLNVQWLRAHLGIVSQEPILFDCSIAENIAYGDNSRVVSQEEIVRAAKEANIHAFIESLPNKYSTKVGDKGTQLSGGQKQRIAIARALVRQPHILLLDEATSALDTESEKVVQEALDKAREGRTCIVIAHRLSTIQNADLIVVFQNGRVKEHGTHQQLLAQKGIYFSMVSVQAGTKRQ
Outline: (§3)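 Compounds in DMSO were added at room temperature to mdr1-transfected and parental L5178Y cells. After 10 min, rhodamine 123 was added, followed by 20 min at 37 °C. Cellular rhodamine fluorescence was measured and expressed as fluorescence activity ratio (FAR); FAR >1 indicates MDR reversal.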

[3] = biological target: T1, ATP-dependent translocase ABCB1; assay: Inhibition of human MDR1-mediated multidrug resistant in mouse L5178Y cells at 40 uM treated 10 mins before rhodamine 123 challenge measured after 20 mins relative to control; assay type: cell-based; outline: as §3
MOLT-4 = assay: Growth inhibition of human Molt4/C8 cells; assay type: functional, cell-based
CCRF-CEM = assay: Growth inhibition of human CEM cells; assay type: functional, cell-based
L1210 = assay: Growth inhibition of mouse L1210 cells; assay type: functional, cell-based
HSC-2 [4] = assay: Cytotoxicity against human HSC2 cells after 48 hrs; assay type: functional; conditions: HSC-2, 48 h
Outline: (§4)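 Human HSC-2, HSC-3, HSC-4 squamous carcinoma and HL-60 promyelocytic leukaemia cells incubated with compound for 48 h. CC50, the concentration killing 50% of cells, read from a dose–response curve.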

HSC-2 [5] = assay: Selectivity index, ratio of CC50 for human normal cells to CC50 for human HSC2 cells; assay type: functional
HSC-3 [6] = assay: Cytotoxicity against human HSC3 cells after 48 hrs; assay type: functional; conditions: HSC-3, 48 h; outline: as §4
HSC-3 [7] = assay: Selectivity index, ratio of CC50 for human normal cells to CC50 for human HSC3 cells; assay type: functional
HSC-4 [8] = assay: Cytotoxicity against human HSC4 cells after 48 hrs; assay type: functional; conditions: HSC-4, 48 h; outline: as §4
HSC-4 [9] = assay: Selectivity index, ratio of CC50 for human normal cells to CC50 for human HSC4 cells; assay type: functional
HL-60 [10] = assay: Cytotoxicity against human HL60 cells after 48 hrs; assay type: functional; conditions: HL-60, 48 h; outline: as §4
HL-60 [11] = assay: Selectivity index, ratio of CC50 for human normal cells to CC50 for human HL60 cells; assay type: functional
[12] = Cytotoxicity against human HGF cells after 48 hrs; assay type: cell-based; outline: as §1
HCC 2998 = assay: Cytotoxicity against human HCC2998 cells; assay type: functional, cell-based; outline: as §2
HSC-2 [13] = assay: Ratio of melphalan CC50 to compound CC50 for human HSC2 cells; assay type: functional
HSC-3 [14] = assay: Ratio of melphalan CC50 to compound CC50 for human HSC3 cells; assay type: functional
HSC-4 [15] = assay: Ratio of melphalan CC50 to compound CC50 for human HSC4 cells; assay type: functional

SMILES | CC50 at 48 h [1] | IC50 (COLO 205) | IC50 (HCT-116) | IC50 (HCT-15) | IC50 (SW-620) | IC50 (HL-60(TB)) | Ratio [2] | Ratio [3] | growth inhibition (GI) (MOLT-4) | growth inhibition (GI) (CCRF-CEM) | growth inhibition (GI) (L1210) | CC50 (HSC-2 [4]) | Ratio (HSC-2 [5]) | CC50 (HSC-3 [6]) | Ratio (HSC-3 [7]) | CC50 (HSC-4 [8]) | Ratio (HSC-4 [9]) | CC50 (HL-60 [10]) | Ratio (HL-60 [11]) | CC50 at 48 h [12] | other results
O=C1/C(=C/c2ccccc2)CN(C(=O)c2cccc(C(=O)N3C/C(=C\c4ccccc4)C(=O)/C(=C/c4ccccc4)C3)c2)C/C1=C\c1ccccc1 | 46 µM | 2.4 µM | 0.2 µM | 1.7 µM | 0.36 µM | 2.04 µM | 38.9 | 61.3 | Active | Active | Active | 3.2 µM | 11.3 | 6.3 µM | 5.76 | 8 µM | 4.54 | 6.6 µM | 5.5 | 42 µM | IC50 (HT-29): 0.55 µM; IC50 (KM12): 0.35 µM; IC50 (K562): 1.55 µM; IC50 (RPMI-8226): 0.73 µM
O=c1[nH]cc(F)c(=O)[nH]1 [FLUOROURACIL] |  |  |  |  | 380 µM | > 2510 µM |  |  |  |  |  |  |  |  |  |  |  |  |  |  | 
O=C1/C(=C/c2ccccc2)CN(C(=O)/C=C/C(=O)N2C/C(=C\c3ccccc3)C(=O)/C(=C/c3ccccc3)C2)C/C1=C\c1ccccc1 | 22 µM | 0.56 µM | 0.13 µM | 0.83 µM | 0.22 µM | 0.45 µM | 37.2 | 52.9 | Active | Active | Active | 0.078 µM | 191 | 0.62 µM | 24 | 0.58 µM | 25.7 | 1.2 µM | 12.4 | 17 µM | IC50 (HCC 2998): 0.22 µM; IC50 (HT-29): 0.25 µM; IC50 (KM12): 0.21 µM; IC50 (K562): 0.32 µM; IC50 (RPMI-8226): 0.05 µM
O=C1/C(=C/c2ccccc2)CN(C(=O)/C=C/C=C/C(=O)N2C/C(=C\c3ccccc3)C(=O)/C(=C/c3ccccc3)C2)C/C1=C\c1ccccc1 | 47 µM |  |  |  |  |  | 48.6 | 44.3 | Active | Active | Active | 2.6 µM | 13.5 | 8.5 µM | 4.12 | 6.4 µM | 5.47 | 7.4 µM | 4.73 | 39 µM | 
O=C1/C(=C/c2ccccc2)CN(C(=O)CCCC(=O)N2C/C(=C\c3ccccc3)C(=O)/C(=C/c3ccccc3)C2)C/C1=C\c1ccccc1 | 3.9 µM |  |  |  |  |  | 50.2 | 73.4 | Active | Active | Active | 0.071 µM | 34.8 | 0.17 µM | 14.5 | 0.19 µM | 13 | 0.39 µM | 6.33 | 2.9 µM | 
N[C@@H](Cc1ccc(N(CCCl)CCCl)cc1)C(=O)O [MELPHALAN] |  |  |  |  |  |  |  |  |  |  |  | 8.7 µM | 24.1 | 25 µM | 8.4 | 32 µM | 6.56 | 1.4 µM | 150 |  | 
O=C1/C(=C/c2ccccc2)CN(C(=O)CCC(=O)N2C/C(=C\c3ccccc3)C(=O)/C(=C/c3ccccc3)C2)C/C1=C\c1ccccc1 | 16 µM | 0.39 µM | 0.14 µM | 0.38 µM | 0.26 µM | 0.27 µM | 35 | 60 | Active | Active | Active | 0.099 µM | 92.6 | 0.23 µM | 39.9 | 0.24 µM | 38.2 | 0.41 µM | 22.4 | 10 µM | IC50 (HCC 2998): 0.23 µM; IC50 (HT-29): 0.24 µM; IC50 (KM12): 0.3 µM; IC50 (K562): 0.22 µM; IC50 (RPMI-8226): 0.06 µM
O=C1/C(=C/c2ccccc2)CN(C(=O)c2ccccc2C(=O)N2C/C(=C\c3ccccc3)C(=O)/C(=C/c3ccccc3)C2)C/C1=C\c1ccccc1 | 8.5 µM | 0.21 µM | 0.03 µM | 0.35 µM | 0.3 µM | 0.21 µM | 46.5 | 51.5 | Active | Active | Active | 0.026 µM | 189 | 0.076 µM | 64.7 | 0.082 µM | 60 | 0.11 µM | 44.7 | 5.7 µM | IC50 (HCC 2998): 0.2 µM; IC50 (HT-29): 0.17 µM; IC50 (KM12): 0.21 µM; IC50 (K562): 0.21 µM; IC50 (RPMI-8226): 0.06 µM; Ratio (HSC-2 [13]): 335; Ratio (HSC-3 [14]): 329; Ratio (HSC-4 [15]): 390
O=C1/C(=C/c2ccccc2)CN(C(=O)C(=O)N2C/C(=C\c3ccccc3)C(=O)/C(=C/c3ccccc3)C2)C/C1=C\c1ccccc1 | 5.3 µM | 0.36 µM | 0.03 µM | 0.3 µM | 0.07 µM | 0.2 µM | 19.3 | 41.1 | Active | Active | Active | 0.085 µM | 38.4 | 0.15 µM | 21.7 | 0.2 µM | 16.3 | 0.11 µM | 29.6 | 3.8 µM | IC50 (HCC 2998): 0.19 µM; IC50 (HT-29): 0.17 µM; IC50 (KM12): 0.04 µM; IC50 (K562): 0.2 µM; IC50 (RPMI-8226): 0.25 µM
O=C1/C(=C/c2ccccc2)CN(C(=O)CCCCCCC(=O)N2C/C(=C\c3ccccc3)C(=O)/C(=C/c3ccccc3)C2)C/C1=C\c1ccccc1 | 17 µM |  |  |  |  |  | 49.2 | 55.7 | Active | Active | Active | 0.17 µM | 61.2 | 0.21 µM | 49.5 | 0.62 µM | 16.8 | 1.3 µM | 8 | 13 µM | 
O=C1/C(=C/c2ccccc2)CN(C(=O)C#CC(=O)N2C/C(=C\c3ccccc3)C(=O)/C(=C/c3ccccc3)C2)C/C1=C\c1ccccc1 | 13 µM | 0.25 µM | 0.12 µM | 0.39 µM | 0.2 µM | 0.25 µM | 42 | 45.7 | Active | Active | Active | 0.19 µM | 41.4 | 0.49 µM | 16.1 | 0.93 µM | 8.46 | 0.87 µM | 9.05 | 8.5 µM | IC50 (HCC 2998): 0.41 µM; IC50 (HT-29): 0.2 µM; IC50 (KM12): 0.28 µM; IC50 (K562): 0.3 µM; IC50 (RPMI-8226): 0.08 µM
